Results: ChEMBL document CHEMBL3244243, “Mitomycin antibiotics. Synthesis and activity of 1,2-disubstituted mitosenes” (J Med Chem, 1977)
Activity calls are given as the source filed them. No cut-off for these calls is given here.

Key:
[1] = test system: Enterobacteria phage lambda; experiment: (§1) Induction of lambda-bacteriophage expression in Escherichia coli assessed as induction of plaques at 0.2 ug/ml relative to control; format: functional
Escherichia coli [2] = experiment: Antibacterial activity against Escherichia coli K-12 assessed as zone of inhibition by disk-plate assay; format: functional
Escherichia coli [3] = experiment: Toxicity in lambda-bacteriophage infected Escherichia coli at 0.2 ug/ml; format: organism-based; settings: in vivo
Escherichia coli [4] = experiment: Toxicity in lambda-bacteriophage infected Escherichia coli at 0.0125 ug/ml; format: organism-based; settings: in vivo
[5] = Induction of lambda-bacteriophage expression in Escherichia coli assessed as induction of plaques at 0.003 ug/ml relative to control; format: functional, Enterobacteria phage lambda
[6] = test system: Mycolicibacterium smegmatis; experiment: Antibacterial activity against Mycobacterium smegmatis 607 assessed as zone of inhibition by disk-plate assay; format: functional
Bacillus subtilis = experiment: Antibacterial activity against Bacillus subtilis assessed as zone of inhibition by disk-plate assay; format: functional
P388 [7] = experiment: Antitumor activity against mouse P388 cells allografted CDF mouse assessed as increase in maximum survival time at 3.2 mg/kg treated on days 1 and 5 following tumor implantation relative to saline treated control; format: functional
In short: (§2)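 Male CDF mice implanted intraperitoneally with 10⁶ P388 ascites leukemia cells; compound given on days 1 and 5 after tumor inoculum. Increase in maximum survival time calculated against saline-treated controls. Six mice per treated group, ten mice in the control group.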

Enterococcus faecalis = experiment: Antibacterial activity against Streptococcus faecalis P1377 assessed as zone of inhibition by disk-plate assay; format: functional
Escherichia coli [8] = experiment: Toxicity in lambda-bacteriophage infected Escherichia coli at 0.8 ug/ml; format: organism-based; settings: in vivo
Escherichia coli [9] = experiment: Antibacterial activity against Escherichia coli B A9885 assessed as zone of inhibition by disk-plate assay; format: functional
Staphylococcus aureus [10] = experiment: Antibacterial activity against Staphylococcus aureus 209P assessed as zone of inhibition by disk-plate assay; format: functional
[11] = test system: Enterobacteria phage lambda; experiment: (§3) Induction of lambda-bacteriophage expression in Escherichia coli assessed as induction of plaques at 0.05 ug/ml relative to control; format: functional
[12] = test system: Enterobacteria phage lambda; experiment: (§4) Induction of lambda-bacteriophage expression in Escherichia coli assessed as induction of plaques at 0.8 ug/ml relative to control; format: functional
Micrococcus luteus = experiment: Antibacterial activity against Sarcina lutea assessed as zone of inhibition by disk-plate assay; format: functional
Klebsiella pneumoniae = experiment: Antibacterial activity against Klebsiella pneumoniae assessed as zone of inhibition by disk-plate assay; format: functional
Escherichia coli [13] = experiment: Toxicity in lambda-bacteriophage infected Escherichia coli at 0.05 ug/ml; format: organism-based; settings: in vivo
[14] = Induction of lambda-bacteriophage expression in Escherichia coli assessed as induction of plaques at 0.0125 ug/ml relative to control; format: functional, Enterobacteria phage lambda
Staphylococcus aureus [15] = experiment: Antibacterial activity against Staphylococcus aureus Smith P assessed as zone of inhibition by disk-plate assay; format: functional
[16] = as §1; format: functional, Enterobacteria phage lambda
[17] = Induction of lambda-bacteriophage expression in Escherichia coli assessed as induction of plaques at 3.1 ug/ml relative to control; format: functional, Enterobacteria phage lambda
[18] = as §4; format: functional, Enterobacteria phage lambda
P388 [19] = experiment: Antitumor activity against mouse P388 cells allografted CDF mouse assessed as increase in maximum survival time at 6.4 mg/kg treated on days 1 and 5 following tumor implantation relative to saline treated control; format: functional; in short: as §2
[20] = as §3; format: functional, Enterobacteria phage lambda
P388 [21] = experiment: Antitumor activity against mouse P388 cells allografted CDF mouse assessed as increase in maximum survival time at 12.8 mg/kg treated on days 1 and 5 following tumor implantation relative to saline treated control; format: functional, organism-based; parameters: dose 12.8 mg/kg
In short: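 CDF male mice inoculated intraperitoneally with 10⁶ P388 ascites leukemia cells. Compound given at 12.8 mg/kg on days 1 and 5 after tumor inoculum. Six mice per compound group and ten mice in the saline control group. Read-out is percent increase in maximum survival time over the saline controls.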

Escherichia coli [22] = experiment: Toxicity in lambda-bacteriophage infected Escherichia coli at 3.1 ug/ml; format: organism-based; settings: in vivo

Structure (SMILES): COC1=C(C)C(=O)C2=C(C1=O)[C@@H](COC(N)=O)[C@@]1(OC)[C@H]3N[C@H]3CN21 [MITOMYCIN A]
- Activity [1]: Active
- diameter of the inhibition zone (DIZ) (Escherichia coli [2]): 8 mm
- Activity (Escherichia coli [3]): Toxic
- Activity (Escherichia coli [4]): Toxic
- Ratio [5]: 7.4
- diameter of the inhibition zone (DIZ) [6]: 21 mm
- diameter of the inhibition zone (DIZ) (Bacillus subtilis): >22 mm
- survival at 3.2 mg/kg (P388 [7]): 80%
- diameter of the inhibition zone (DIZ) (Enterococcus faecalis): 21 mm
- Activity (Escherichia coli [8]): Toxic
- diameter of the inhibition zone (DIZ) (Escherichia coli [9]): 13 mm
- diameter of the inhibition zone (DIZ) (Staphylococcus aureus [10]): 23 mm
- Activity [11]: Active
- Activity [12]: Active
- diameter of the inhibition zone (DIZ) (Micrococcus luteus): >25 mm
- diameter of the inhibition zone (DIZ) (Klebsiella pneumoniae): 16 mm
- Activity (Escherichia coli [13]): Toxic
- Ratio [14]: 31.1
- diameter of the inhibition zone (DIZ) (Staphylococcus aureus [15]): 24 mm

Structure (SMILES): COC1=C(C)C(=O)c2c(c(COC(N)=O)c3n2CC[C@H]3O)C1=O
- Ratio [16]: 1.3
- diameter of the inhibition zone (DIZ) (Escherichia coli [2]): 0 mm
- diameter of the inhibition zone (DIZ) [6]: 0 mm
- diameter of the inhibition zone (DIZ) (Bacillus subtilis): 19 mm
- diameter of the inhibition zone (DIZ) (Enterococcus faecalis): 17 mm
- diameter of the inhibition zone (DIZ) (Escherichia coli [9]): 0 mm
- diameter of the inhibition zone (DIZ) (Staphylococcus aureus [10]): 17 mm
- Ratio [17]: 6.9
- Ratio [18]: 2.9
- diameter of the inhibition zone (DIZ) (Micrococcus luteus): 14 mm
- diameter of the inhibition zone (DIZ) (Klebsiella pneumoniae): 0 mm
- diameter of the inhibition zone (DIZ) (Staphylococcus aureus [15]): 17 mm

Structure (SMILES): COC1=C(C)C(=O)c2c(c(COC(N)=O)c3n2CC[C@H]3OC(C)=O)C1=O
- Ratio [16]: 4.3
- diameter of the inhibition zone (DIZ) (Escherichia coli [2]): 0 mm
- diameter of the inhibition zone (DIZ) [6]: 7 mm
- diameter of the inhibition zone (DIZ) (Bacillus subtilis): 23 mm
- diameter of the inhibition zone (DIZ) (Enterococcus faecalis): 16 mm
- diameter of the inhibition zone (DIZ) (Escherichia coli [9]): 1 mm
- diameter of the inhibition zone (DIZ) (Staphylococcus aureus [10]): 15 mm
- survival at 6.4 mg/kg (P388 [19]): 65%
- Ratio [17]: 24.5
- Ratio [18]: 13.2
- diameter of the inhibition zone (DIZ) (Micrococcus luteus): 14 mm
- diameter of the inhibition zone (DIZ) (Klebsiella pneumoniae): 0 mm
- diameter of the inhibition zone (DIZ) (Staphylococcus aureus [15]): 17 mm

Structure (SMILES): CNC(=O)OCc1c2c(n3c1[C@H](NC(C)=O)[C@H](OC(C)=O)C3)C(=O)C(C)=C(OC)C2=O (relative stereo)
- Ratio [16]: 1.1
- diameter of the inhibition zone (DIZ) (Escherichia coli [2]): 0 mm
- Ratio [5]: 1.6
- diameter of the inhibition zone (DIZ) [6]: 0 mm
- diameter of the inhibition zone (DIZ) (Bacillus subtilis): 14 mm
- diameter of the inhibition zone (DIZ) (Enterococcus faecalis): 13 mm
- diameter of the inhibition zone (DIZ) (Escherichia coli [9]): 0 mm
- diameter of the inhibition zone (DIZ) (Staphylococcus aureus [10]): 13 mm
- Ratio [20]: 1.4
- Activity (P388 [21]): inactive
- Ratio [18]: 1.6
- diameter of the inhibition zone (DIZ) (Micrococcus luteus): 13 mm
- diameter of the inhibition zone (DIZ) (Klebsiella pneumoniae): 0 mm
- Ratio [14]: 1.2
- diameter of the inhibition zone (DIZ) (Staphylococcus aureus [15]): 15 mm

Structure (SMILES): COC1=C(C)C(=O)c2c(c(COC(N)=O)c3n2C[C@@H](NC(C)=O)[C@H]3OC(C)=O)C1=O
- Ratio [16]: 0.8
- diameter of the inhibition zone (DIZ) (Escherichia coli [2]): 0 mm
- diameter of the inhibition zone (DIZ) [6]: 0 mm
- diameter of the inhibition zone (DIZ) (Bacillus subtilis): 0 mm
- diameter of the inhibition zone (DIZ) (Enterococcus faecalis): 0 mm
- diameter of the inhibition zone (DIZ) (Escherichia coli [9]): 0 mm
- diameter of the inhibition zone (DIZ) (Staphylococcus aureus [10]): 5 mm
- Ratio [17]: 1.6
- Ratio [18]: 1.1
- diameter of the inhibition zone (DIZ) (Micrococcus luteus): 9 mm
- diameter of the inhibition zone (DIZ) (Klebsiella pneumoniae): 0 mm
- diameter of the inhibition zone (DIZ) (Staphylococcus aureus [15]): 5 mm

Structure (SMILES): COC1=C(C)C(=O)c2c(c(COC(N)=O)c3n2C[C@@H](N)[C@H]3O)C1=O
- Ratio [16]: 1.4
- diameter of the inhibition zone (DIZ) (Escherichia coli [2]): 0 mm
- diameter of the inhibition zone (DIZ) [6]: 4 mm
- diameter of the inhibition zone (DIZ) (Bacillus subtilis): 8 mm
- diameter of the inhibition zone (DIZ) (Enterococcus faecalis): 6 mm
- Activity (Escherichia coli [8]): Toxic
- diameter of the inhibition zone (DIZ) (Escherichia coli [9]): 2 mm
- diameter of the inhibition zone (DIZ) (Staphylococcus aureus [10]): 9 mm
- Ratio [17]: 16.7
- Ratio [18]: 4.1
- diameter of the inhibition zone (DIZ) (Micrococcus luteus): 9 mm
- diameter of the inhibition zone (DIZ) (Klebsiella pneumoniae): 0 mm
- Activity (Escherichia coli [22]): Toxic
- diameter of the inhibition zone (DIZ) (Staphylococcus aureus [15]): 11 mm
